# High-throughput results: PubChem BioAssay, Broad Institute
# Pf Dd2 inh = blocks growth of Plasmodium falciparum Dd2 parasites; P. falciparum Dd2 growth, SYBR Green, 72 h; hits give low values; activity change, % at 10 µM; actives 2.3% (n = 94,000); AID 1159554; in the data active means activity change below about -80%; inconclusive means no clear call, values can overlap the other calls
# IDH1 R132H inh = IDH1 R132H (human) inhibition. IDH1 R132H reductase, diaphorase/resazurin fluorescence, 60 min. inhibition, % at 10 µM. O75874. AID 624101. actives 0.18% (n = 70,000); in the data active means inhibition above about 34%; inconclusive means no clear call, values can overlap the other calls; inactive means below about 11%;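 further: 0% = DMSO and 100% = no enzyme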
# Target sequence (O75874 whole entry R132H): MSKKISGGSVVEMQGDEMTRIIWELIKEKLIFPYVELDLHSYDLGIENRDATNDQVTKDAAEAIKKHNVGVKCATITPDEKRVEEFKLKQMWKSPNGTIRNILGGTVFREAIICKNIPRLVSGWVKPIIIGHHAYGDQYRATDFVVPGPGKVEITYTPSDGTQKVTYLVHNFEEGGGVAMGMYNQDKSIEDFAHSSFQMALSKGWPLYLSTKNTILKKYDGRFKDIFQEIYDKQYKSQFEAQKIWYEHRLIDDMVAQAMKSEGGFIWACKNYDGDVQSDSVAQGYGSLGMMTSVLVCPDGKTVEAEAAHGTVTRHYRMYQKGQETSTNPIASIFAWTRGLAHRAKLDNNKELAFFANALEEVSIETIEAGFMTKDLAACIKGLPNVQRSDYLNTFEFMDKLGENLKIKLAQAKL
# KDM4C inh = KDM4C (human) demethylase inhibition. actives 0.15% (n = 96,000). GST-KDM4C 2-372, H3K9me3 peptide, LANCE TR-FRET. inhibition, % at 12.5 µM. AID 720574;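 active means mean replicate inhibition above about 25%, with at least 55% of replicates also reaching it, limit read from the data, passing the limit was not always enough; inconclusive means only one of those two conditions met; inactive means neither condition met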
#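 Material: GST-tagged GASC-1 (JMJD2C) catalytic fragment, aa 2-372. Input: enzyme final amount 10 nM. Medium: HEPES buffer, pH 7.5, plus ascorbate. Reagent: H3K9me3 peptide substrate, Fe(II), 2-oxoglutarate. Doses: single dose. Times: reaction 30 min RT, detection step 1 h RT. Measured by: LANCE TR-FRET. Evaluation: Fall in 671/618 emission ratio as inhibition.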
# T cruzi growth-1 = inhibitors of T. cruzi proliferation | T. cruzi beta-gal in NIH3T3, GalScreen luminescence, 90 h | inhibition, % at 8.34 µM | actives 5.9% (n = 77,000) | AID 624255;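 active means mean inhibition above about 93%, with at least 55% of replicates each passing it, limit read from the data, passing the limit was not always enough; inconclusive means only one of those two conditions holds; inactive means neither condition holds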
# T cruzi growth-2 = Trypanosoma cruzi proliferation inhibition; shares compounds with T cruzi growth-1; T. cruzi beta-gal in NIH3T3, GalScreen luminescence, 90 h; inhibition, % at 8.35 µM; actives 72% (n = 5,600);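 active means mean replicate inhibition above about 95% and at least 55% of replicates individually reaching it, limit read from the data; inconclusive means only one of the two criteria is met; inactive means neither criterion is met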
# T cruzi growth-3 = Trypanosoma cruzi proliferation inhibition; shares compounds with T cruzi growth-1; T. cruzi beta-gal in NIH3T3, GalScreen luminescence, 90 h; inhibition, % at 2.09 µM; actives 21% (n = 5,600); AID 651740;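 active means mean inhibition above about 95%, with at least 55% of replicates also reaching it, limit read from the data; inconclusive means meets just one of the two conditions; inactive means meets neither condition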;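 further: plate controls were neutral control median for no effect and positive control median for full effect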
# NIH3T3 tox = cytotoxicity in mouse NIH/3T3 fibroblasts. shares compounds with T cruzi growth-1. NIH/3T3 viability, CellTiter-Glo ATP luminescence, 90 h. cytotoxicity (signal decrease), % at 8.35 µM. actives 14% (n = 5,600);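 active means mean signal decrease across replicates above about 35% based on untreated-well scatter, with enough replicates individually passing, limit read from the data; inconclusive means no rule stated though some were filed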;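 further: 0% = median of neutral control wells and 100% = median of positive control wells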
# NIH3T3 tox 2 = NIH/3T3 (mouse) viability loss. actives 56% (n = 5,600). shares compounds with T cruzi growth-1. inhibition, % at 24.9 µM. AID 651744. NIH/3T3 viability, CellTiter-Glo ATP luminescence, 90 h;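 active means mean loss of cell viability signal at or above a set limit, and enough replicates individually reaching it; inconclusive means meets only the mean limit or only the replicate share; inactive means meets neither condition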;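 further: 0% = median of neutral control wells and 100% = median of positive control wells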
# Numbers without * were called inactive; ? = inconclusive; . = no result given. Hits are enriched below; roughly 5.8% of the tested compounds scored in any of these assays.
SMILES,Pf Dd2 inh,IDH1 R132H inh,KDM4C inh,T cruzi growth-1,T cruzi growth-2,T cruzi growth-3,NIH3T3 tox,NIH3T3 tox 2
C[C@H](CO)N1C[C@H](C)[C@H](CN(C)CC2CC2)Oc2cc(-c3ccccc3)ccc2S1(=O)=O,-40.4,-1.4,-1.8,37.1,.,.,.,.
C[C@@H]1CN([C@H](C)CO)C(=O)c2cc(NC(=O)C3CCCCC3)ccc2O[C@H]1CN(C)Cc1ccc(-c2ccccc2)cc1,-10.3,3.0,0.1,?,107.8*,-4.9,3.7,39.2*
C[C@@H]1CCCCO[C@@H](CN(C)S(=O)(=O)c2ccccc2)[C@@H](C)CN([C@H](C)CO)C(=O)c2cc(NC(=O)Nc3ccc(F)cc3)ccc2O1,-71.3,.,0.6,86.8,.,.,.,.
CC(C)CC#Cc1ccc2c(c1)O[C@@H](CN(C)C(=O)C1CCCCC1)[C@@H](C)CN([C@H](C)CO)S2(=O)=O,-44.1,.,-0.6,114.5*,95.7*,116.1*,1.5,104.7*
C[C@H]1CN([C@@H](C)CO)C(=O)Cc2cc(NC(=O)C3CCCCC3)ccc2O[C@@H]1CN(C)CC1CC1,-20.6,0.3,2.4,-6.8,.,.,.,.
Cc1ccc(S(=O)(=O)Nc2ccc3c(c2)C(=O)N([C@@H](C)CO)C[C@@H](C)[C@H](CN(C)C(=O)Nc2cccc4ccccc24)OCCCC[C@@H](C)O3)cc1,-26.0,3.5,-2.2,102.5*,108.8*,86.6,-9.0,-1.2
O=C(Nc1ccc(F)cc1)N1CCCCN2[C@@H](CO)[C@@H](c3ccc(C#Cc4ccccn4)cc3)[C@@H]2C1,-50.6,.,-0.9,110.2*,103.2*,97.0*,15.7,35.5*
C[C@@H]1CCCCO[C@H](CN(C)S(=O)(=O)c2ccc(Cl)cc2)[C@@H](C)CN([C@@H](C)CO)C(=O)c2cc(NC(=O)C3CCCCC3)ccc2O1,-81.4*,1.5,-0.1,108.1*,111.5*,?,7.1,-21.2
C[C@H]1CCCCO[C@@H](CN(C)C(=O)Cc2ccccc2)[C@@H](C)CN([C@@H](C)CO)C(=O)c2cc(NS(=O)(=O)c3ccccc3)ccc2O1,-57.5,0.9,1.5,.,.,.,.,.
COc1ccc2c3c(n(C)c2c1)[C@@H](CO)N(Cc1ccncc1)CC31CN(C(=O)NC(C)C)C1,-48.0,.,0.1,.,.,.,.,.
Cc1ccc(-c2ccc3c(c2)O[C@@H](CN(C)C(=O)Nc2ccccc2)[C@H](C)CN([C@H](C)CO)S3(=O)=O)cc1,-36.1,-0.1,-1.2,.,.,.,.,.
COc1ccccc1S(=O)(=O)N[C@@H]1C=C[C@@H](CC(=O)NCc2cc(F)cc(F)c2)O[C@H]1CO,-51.7,0.3,3.0,-23.9,.,.,.,.
Cc1noc(C)c1S(=O)(=O)N(C)C[C@@H]1OCCCC[C@H](C)Oc2ccc(NS(=O)(=O)c3ccc(F)cc3)cc2C(=O)N([C@H](C)CO)C[C@@H]1C,-37.7,4.8,-0.3,108.3*,99.6*,32.1,-3.4,24.8
CC(C)CC#Cc1ccc2c(c1)O[C@@H](CN(C)CC1CCOCC1)[C@@H](C)CN([C@@H](C)CO)S2(=O)=O,-49.0,-6.6,-0.4,?,110.3*,?,25.5,105.1*
CN1c2ccc(C#Cc3cccc(F)c3)cc2[C@H]2[C@H](CCN2S(=O)(=O)c2ccccc2F)[C@@H]1CO,0.8,.,0.0,29.8,.,.,.,.
COc1ccc2c3c(n(C)c2c1)[C@H](CO)N(C(=O)C1CCC1)CC31CN(C(=O)CN(C)C)C1,-44.8,.,-0.1,.,.,.,.,.
C[C@H](CO)N1C[C@H](C)[C@@H](CN(C)Cc2ccc(-c3ccccc3)cc2)Oc2c(NS(=O)(=O)c3ccc(Cl)cc3)cccc2C1=O,-9.0,2.0,0.7,36.2,.,.,.,.
C[C@@H]1CN([C@@H](C)CO)C(=O)c2ccccc2-c2ccccc2CO[C@H]1CN(C)C(=O)Nc1ccnc(N2CCOCC2)c1,-12.2,-1.1,-1.0,108.7*,102.2*,91.9,6.1,11.4
O=S(=O)(c1cccs1)N1CCCCN2[C@H](CO)[C@@H](c3ccc(/C=C/c4ccccc4)cc3)[C@@H]2C1,7.7,.,0.6,96.8*,105.3*,42.1,25.5,23.5
O=C(c1ccc(F)cc1)N1CCCCN2[C@H](CO)[C@H](c3ccc(C#CC4(O)CCCC4)cc3)[C@H]2C1,-18.2,.,0.4,105.9*,72.2,15.5,-2.0,0.7
CCCN(C)C[C@@H]1Oc2cc(C#Cc3ccc(OC)cc3)ccc2S(=O)(=O)N([C@@H](C)CO)C[C@@H]1C,-85.1*,0.4,-3.5,?,110.1*,85.5,43.4*,103.9*
C[C@@H]1CCCCO[C@@H](CN(C)C(=O)Nc2cccc3ccccc23)[C@@H](C)CN([C@H](C)CO)C(=O)c2cc(NS(=O)(=O)c3ccc(F)cc3)ccc2O1,-34.8,1.0,-1.3,-4.4,.,.,.,.
OC[C@@H]1[C@H](c2ccc(C#CC3(O)CCCC3)cc2)[C@@H]2CN(Cc3cncnc3)CCCCN12,-14.2,.,-1.7,?,97.8*,46.2,1.4,-2.4
C[C@@H]1CN([C@H](C)CO)C(=O)c2c(c3ccccc3n2C)-c2ccccc2CO[C@H]1CN(C)Cc1ccccc1C(F)(F)F,-63.0,.,-9.8,.,.,.,.,.
COc1cccc(NC(=O)N(C)C[C@@H]2Oc3cc(C#Cc4ccc(F)cc4)ccc3S(=O)(=O)N([C@H](C)CO)C[C@@H]2C)c1,-89.8*,2.3,5.6,117.5*,98.8*,110.7*,49.9*,37.6*
SMILES,Pf Dd2 inh,IDH1 R132H inh,KDM4C inh,T cruzi growth-1,T cruzi growth-2,T cruzi growth-3,NIH3T3 tox,NIH3T3 tox 2
C[C@@H]1CN([C@H](C)CO)S(=O)(=O)c2ccc(C#Cc3ccncc3)cc2O[C@H]1CN(C)C(=O)Nc1ccc2c(c1)OCO2,-53.9,.,12.9,35.5,.,.,.,.
O=C(Nc1ccc(F)cc1)N1CCCCN2[C@H](CO)[C@@H](c3ccc(-c4ccccc4F)cc3)[C@H]2C1,-53.3,.,.,103.7*,97.1*,?,57.5*,105.2*
C[C@H](CO)N1C[C@H](C)[C@@H](CN(C)C(=O)Nc2ccc3c(c2)OCO3)Oc2cc(C3=CCCC3)ccc2S1(=O)=O,-46.7,-0.3,0.4,113.9*,96.1*,44.9,-1.2,17.2
O=C(N[C@@H]1CC[C@@H](CCn2cc(-c3ccccn3)nn2)O[C@H]1CO)c1ccc(F)cc1,-68.6,-0.1,-0.4,22.8,.,.,.,.
O=S(=O)(c1cccs1)N1CCCCN2[C@H](CO)[C@H](c3ccc(-c4ccccc4)cc3)[C@@H]2C1,46.3,.,-2.2,?,107.0*,81.1,15.5,2.0
CCCN(C)C[C@@H]1Oc2cc(C#Cc3ccccc3)ccc2S(=O)(=O)N([C@@H](C)CO)C[C@@H]1C,-79.3,-1.1,-5.3,111.5*,112.6*,72.3,4.0,104.1*
COc1ccc(S(=O)(=O)N(C)C[C@H]2OCCCC[C@@H](C)Oc3ccc(NS(=O)(=O)c4ccc(F)cc4)cc3C(=O)N([C@H](C)CO)C[C@H]2C)cc1,-73.8,0.4,-2.2,113.8*,105.9*,75.0,-17.3,-17.0
C[C@H](CO)N1C[C@H](C)[C@H](CN(C)C(=O)Nc2cccc(F)c2)Oc2cc(/C=C/c3ccccc3)ccc2S1(=O)=O,-75.6,1.8,-1.4,123.6*,104.8*,111.4*,39.3*,36.8*
COc1cccc(-c2ccc3c(c2)[C@@H]2[C@@H](CCN2C(=O)CC2CC2)[C@H](CO)N3C)c1,-18.1,.,2.5,4.7,.,.,.,.
